Source: PubChem
RGS4 act: RGS4 potentiation or activation | HEK293 M3R/inducible RGS4, carbachol calcium flux Fluo4; active compounds read low | B-score at 10 µM | hit rate 0.92% among 310,000 | AID 463111;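 active = B-score of the integrated calcium signal more than 4 SD below the library mean, with starting fluorescence not abnormally high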;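 note: negative B-score means reduced calcium response which marks RGS4 activation or potentiation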
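Also added: carbachol at ECmax as muscarinic agonist stimulus; Assay system: HEK293 cells with stable M3R and inducible RGS4; Timing: overnight RGS4 induction, 30 min dye load 37 °C, 20 min compound RT; Measured by: Fluo4-AM (2 µM) calcium-flux fluorescence, kinetic read.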
MrgX1 ag: agonists of human MrgX1 receptor; Q96LB2; MrgX1-HEK293 cells, Fluo-4 calcium fluorescence, agonist mode; active compounds read high; B-score at 10 µM; hit rate 0.44% among 310,000; AID 588627;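 active = calcium response B-score plate-corrected fluorescence ratio at least 3 library SD, with starting fluorescence B-score inside 5 SD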
Target sequence (Q96LB2 whole entry, looked up): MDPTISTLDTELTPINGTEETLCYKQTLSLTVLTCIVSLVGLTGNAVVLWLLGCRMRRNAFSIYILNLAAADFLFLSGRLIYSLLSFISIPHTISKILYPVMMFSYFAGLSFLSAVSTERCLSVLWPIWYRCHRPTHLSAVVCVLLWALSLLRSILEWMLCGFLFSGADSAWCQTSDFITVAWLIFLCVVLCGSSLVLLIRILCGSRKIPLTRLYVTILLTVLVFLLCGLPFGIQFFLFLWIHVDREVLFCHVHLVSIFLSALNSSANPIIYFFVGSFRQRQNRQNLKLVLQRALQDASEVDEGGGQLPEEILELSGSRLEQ
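Test system: HEK293 cells stably expressing human MrgX1 receptor; amount: 15,000 cells per well; doses: compound delivered in addition one of three; times: overnight plating before 1 h dye loading; detection: Fluo-4 NW calcium-flux fluorescence, kinetic read; read-out basis: B-scored fluorescence response ratio; controls: positive and negative controls per plate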
MrgX1 antagonist: antagonists of human MrgX1 receptor; Q96LB2; AID 588676; MRGX1-HEK293 calcium flux, Fluo-4, BAM8-22 antagonism; active compounds read low; hit rate 1.3% among 310,000; B-score at 10 µM;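 active = calcium-response B-score plate-corrected more than 3 library SD below zero, starting fluorescence within 5 deviations, no agonist response on first addition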;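 note: peak minus trough fluorescence over baseline after final BAM8-22 challenge near maximal dose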
MrgX1 PAM: allosterically activates human MrgX1 receptor signaling; MrgX1-HEK293, Fluo-4 calcium flux, FDSS; active compounds read high; B-score at 10 µM; hit rate 0.63% among 310,000; AID 588675;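 active = plate-corrected calcium response at least 3 library SD above typical, normal starting fluorescence, not activating the receptor alone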;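 note: compound read alongside a low EC10 to EC30 dose of BAM8-22 agonist; peak minus trough fluorescence over baseline measured at the second addition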
RGS4 block: human RGS4 inhibition; P49798; HEK293 M3R/RGS4 inducible, Fluo-4 calcium flux; active compounds read high; triggered by carbachol at its EC20; AID 463165; hit rate 0.45% among 310,000; B-score at 10 µM;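 active = B-score, a plate-corrected calcium signal, over three deviations above library mean, with baseline fluorescence within five deviations of library mean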;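 note: RGS4 expression induced by doxycycline in cells with stable M3 receptor; B-score is computed from the integrated fluorescence ratio over baseline after carbachol; higher B-score means a larger calcium signal and so more RGS4 inhibition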
Target sequence (P49798 whole entry, looked up): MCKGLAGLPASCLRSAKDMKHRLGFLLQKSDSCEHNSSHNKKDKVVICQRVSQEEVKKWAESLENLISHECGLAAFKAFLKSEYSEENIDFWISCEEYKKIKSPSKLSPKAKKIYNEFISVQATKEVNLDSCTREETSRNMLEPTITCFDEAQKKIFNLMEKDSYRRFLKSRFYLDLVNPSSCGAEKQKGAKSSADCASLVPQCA
MrgX1 ag confirm: human MrgX1 agonism, re-confirmation screen. shares compounds with MrgX1 ag. MrgX1-HEK293, Fluo-4 calcium fluorescence, FDSS. activation, % at 10 µM. hit rate 78% among 600. AID 602412;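 active = calcium signal rise, corrected for plate position, at least 3 library SD high, with starting brightness within 5 such deviations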
HEK293 Ca flux: activity in parental HEK293 cells lacking MrgX1; AID 624111; fluorescence ratio F(max-min)/F0 at 10 µM; Fluo-4 calcium fluorescence, FDSS; shares compounds with MrgX1 antagonist; hit rate 2% among 4,000;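 active = duplicate-averaged calcium fluorescence ratio at least three times the standard deviation of buffer wells, a nonspecific response in parental cells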
HEK293 Ca counter: MrgX1 allosteric activator counter-screen hit in parental HEK293 cells; hit rate 0.4% among 4,000; AID 624114; parental HEK293 calcium flux, Fluo-4 fluorescence ratio; active compounds read high; fluorescence ratio F(max-min)/F0 at 10 µM; shares compounds with MrgX1 antagonist;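 active = calcium fluorescence ratio, averaged over duplicates, at least 3 SD of the buffer-well ratio, meaning a nonspecific response in receptor-free cells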;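 note: untransfected parental HEK293 lacking MrgX1 used as counterscreen for MrgX1 allosteric activators; fluorescence change taken during the second addition on a kinetic imager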
HEK293 Ca cntr2: MrgX1 activator counter-screen hit in parental HEK293 cells; shares compounds with MrgX1 antagonist; Fluo-4 calcium fluorescence (FDSS); active compounds read high; fluorescence ratio F(max-min)/F0 at 10 µM; hit rate 8.7% among 4,000; AID 624115;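 active = calcium fluorescence ratio at least three times the spread of buffer wells, meaning a non-specific response in parental cells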
* hit, by the source's call. Only some compounds are listed: those with a hit (about 3.5% of all), similar ones and a draw of the others.

How did COc1ccc(N2C(=O)C3C(C2=O)C(C(=O)c2ccc(Cl)cc2)N2CCCC32)cc1 (configuration not stated) do in these assays?
RGS4 act: inactive; MrgX1 ag: 72*; MrgX1 antagonist: inactive; MrgX1 PAM: inactive; RGS4 block: inactive; MrgX1 ag confirm: inactive; HEK293 Ca flux: inactive; HEK293 Ca counter: inactive; HEK293 Ca cntr2: inactive

How did COc1cccc(OC)c1CNC(=O)C1CCC(=O)N(CC2CCCCC2)C1 (configuration not stated) do in these assays?
RGS4 act: inactive; MrgX1 ag: inactive; MrgX1 antagonist: inactive; MrgX1 PAM: inactive; RGS4 block: inactive

What do the screens show for `O=C(/C=C/c1ccccc1Cl)c1ccc(O)cc1`?
RGS4 act: inactive; MrgX1 ag: inactive; MrgX1 antagonist: inactive; MrgX1 PAM: inactive; RGS4 block: inactive

Results for O=C(NC(=S)NNC(=O)c1cccs1)c1ccc(Br)o1 ?
RGS4 act: inactive; MrgX1 ag: 100*; MrgX1 antagonist: inactive; MrgX1 PAM: inactive; RGS4 block: inactive; MrgX1 ag confirm: 710%*; HEK293 Ca flux: inactive; HEK293 Ca counter: inactive; HEK293 Ca cntr2: 137*

What do the screens show for `c1ccc(OCCCCN2CCCCC2)cc1`?
RGS4 act: inactive; MrgX1 ag: inactive; MrgX1 antagonist: inactive; MrgX1 PAM: inactive; RGS4 block: inactive

What do the screens show for `CCN(CC(=O)Nc1c(F)cccc1F)C(=O)c1ccc(COc2ccccc2)o1`?
RGS4 act: inactive; MrgX1 ag: inactive; MrgX1 antagonist: inactive; MrgX1 PAM: inactive; RGS4 block: inactive

Results for O=C1OCCC1Sc1nc2cc(Cl)ccc2n1Cc1ccccc1 (configuration not stated) ?
RGS4 act: inactive; MrgX1 ag: inactive; MrgX1 antagonist: inactive; MrgX1 PAM: inactive; RGS4 block: inactive

How did COc1ccc(NC(=S)N(CCN2CCOCC2)C2CCN(C(C)=O)CC2)cc1Cl do in these assays?
RGS4 act: inactive; MrgX1 ag: 69*; MrgX1 antagonist: inactive; MrgX1 PAM: inactive; RGS4 block: inactive; MrgX1 ag confirm: inactive; HEK293 Ca flux: inactive; HEK293 Ca counter: inactive; HEK293 Ca cntr2: inactive

Results for NC1=NS(=O)(=O)NC1c1ccc(F)cc1 (configuration not stated) ?
RGS4 act: inactive; MrgX1 ag: inactive; MrgX1 antagonist: inactive; MrgX1 PAM: inactive; RGS4 block: inactive

What do the screens show for `c1csc(C2C3=C(Nc4ncnn42)c2ccccc2OC3)c1` (configuration not stated)?
RGS4 act: inactive; MrgX1 ag: 31*; MrgX1 antagonist: inactive; MrgX1 PAM: inactive; RGS4 block: inactive; MrgX1 ag confirm: 122%*; HEK293 Ca flux: inactive; HEK293 Ca counter: inactive; HEK293 Ca cntr2: inactive

How did CNc1ccc(Br)cc(C(=O)/C=C/c2cc(OC)ccc2OC)c1=O do in these assays?
RGS4 act: inactive; MrgX1 ag: inactive; MrgX1 antagonist: inactive; MrgX1 PAM: inactive; RGS4 block: inactive

How did c1ccc(Sc2nc(N3CCCCC3)nc(N3CCCCC3)n2)nc1 do in these assays?
RGS4 act: inactive; MrgX1 ag: 35*; MrgX1 antagonist: inactive; MrgX1 PAM: inactive; RGS4 block: inactive; MrgX1 ag confirm: 211%*; HEK293 Ca flux: inactive; HEK293 Ca counter: inactive; HEK293 Ca cntr2: 59*

What do the screens show for `CCOc1ccc(CSC2=NCCN2)cc1[N+](=O)[O-]`?
RGS4 act: inactive; MrgX1 ag: inactive; MrgX1 antagonist: inactive; MrgX1 PAM: inactive; RGS4 block: inactive

How did Cc1cccc(CCN2CCN=C2Nc2ccccc2)c1 do in these assays?
MrgX1 ag: 50*; MrgX1 antagonist: inactive; MrgX1 PAM: inactive; MrgX1 ag confirm: 278%*; HEK293 Ca flux: inactive; HEK293 Ca counter: inactive; HEK293 Ca cntr2: 67*

Results for NC(=O)C1CCN(c2cc(Cl)nc(N)n2)CC1 ?
RGS4 act: inactive; MrgX1 ag: inactive; MrgX1 antagonist: inactive; MrgX1 PAM: inactive; RGS4 block: inactive

How did CCN(CC)CCCNC(=O)c1ccc2c(SCC(=O)O)c3c(nc2c1)CCC3 do in these assays?
RGS4 act: inactive; MrgX1 ag: inactive; MrgX1 antagonist: inactive; MrgX1 PAM: inactive; RGS4 block: inactive

How did COc1ccc(C(=O)c2no[n+]([O-])c2C(=O)c2ccc(OC)cc2)cc1 do in these assays?
RGS4 act: inactive; MrgX1 ag: 67*; MrgX1 antagonist: inactive; MrgX1 PAM: inactive; RGS4 block: inactive; MrgX1 ag confirm: 186%*; HEK293 Ca flux: inactive; HEK293 Ca counter: inactive; HEK293 Ca cntr2: 57*

What do the screens show for `COc1cc(/C=C2\SC(=S)N(NS(=O)(=O)c3ccc(C)cc3)C2=O)ccc1O`?
RGS4 act: -7.7*; MrgX1 ag: 116*; MrgX1 antagonist: inactive; MrgX1 PAM: inactive; RGS4 block: inactive; MrgX1 ag confirm: 555%*; HEK293 Ca flux: 0.38*; HEK293 Ca counter: inactive; HEK293 Ca cntr2: 149*

What do the screens show for `CCCOc1ccc(C(=O)NNC(=S)NC(=O)c2ccccc2)cc1`?
RGS4 act: -8.4*; MrgX1 ag: 91*; MrgX1 antagonist: inactive; MrgX1 PAM: inactive; RGS4 block: inactive; MrgX1 ag confirm: 663%*; HEK293 Ca flux: inactive; HEK293 Ca counter: inactive; HEK293 Ca cntr2: 128*

How did O=C(C1CCC1)N1CCCc2cc(S(=O)(=O)N3CCN(c4ccccc4)CC3)ccc21 do in these assays?
RGS4 act: inactive; MrgX1 ag: inactive; MrgX1 antagonist: inactive; MrgX1 PAM: inactive; RGS4 block: inactive

How did CCOCCn1c(SC(C)C(C)=O)nc2c1c(=O)[nH]c(=O)n2C (configuration not stated) do in these assays?
RGS4 act: inactive; MrgX1 ag: 53*; MrgX1 antagonist: inactive; MrgX1 PAM: inactive; RGS4 block: inactive; MrgX1 ag confirm: inactive; HEK293 Ca flux: inactive; HEK293 Ca counter: inactive; HEK293 Ca cntr2: inactive

Results for c1ccc2c(c1)nc(Nc1ccc3c(c1)OCO3)c1nnnn12 ?
RGS4 act: inactive; MrgX1 ag: 30*; MrgX1 antagonist: inactive; MrgX1 PAM: inactive; RGS4 block: inactive; MrgX1 ag confirm: 207%*; HEK293 Ca flux: inactive; HEK293 Ca counter: inactive; HEK293 Ca cntr2: inactive
